As usually defined, the GI50 is the concentration that inhibits growth by half. The EC50 is the concentration giving half of the maximal effect.

SMILES strings stand for the structures. Activity calls are given as the source filed them. The rule behind the calls is not given here.

Results on twelve compounds are retold here after ChEMBL document CHEMBL1152313, “Cytotoxic and HIF-1alpha inhibitory compounds from Crossosoma bigelovii” (J Nat Prod, 2009).

Data set [1] has as its system A549. Put plainly: Cytotoxicity against human A549 cells by MTT assay. The class given is functional. (Tetrazolium assays rely on reduction of a dye to a coloured formazan, in cell work by metabolically active cells.)
Data set [2] deals with HT-29. In words: Cytotoxicity against human HT-29 cells by MTT assay. The data set is classed as functional. Put shortly:
(§1)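 Cells were grown in MEM with 10% fetal calf serum, 0.1 g L⁻¹ penicillin G and 0.1 g L⁻¹ streptomycin sulfate. They were seeded into 96-well plates one day before dosing and incubated overnight at 37 °C. Compounds were dissolved in DMSO, diluted in medium to several concentrations and left on the cells for six days. Survival was read colorimetrically by MTT at 547 nm, with adriamycin as reference.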

The subject of data set [3] is MCF7. Put plainly: Cytotoxicity against human MCF7 cells by MTT assay. The class given is functional. In a few lines: as §1
The test system of data set [4] is U-251. Put plainly: Growth inhibition of human U251 cells stably transfected with pGL2-TK-HRE plasmid after 24 hrs. The data set is classed as cell-based. To be noted: u-251, 24 h.
Data set [5] has as its system U-251. Put plainly: Growth inhibition of human U251 cells stably transfected with pGL3 plasmid after 24 hrs. The data set is classed as cell-based. The conditions noted are these: u-251, 24 h.
Data set [6] addresses T1, Hypoxia inducible factors; HIF-1-alpha, HIF-2-alpha (Homo sapiens, UniProt Q16665+Q99814). In words: Inhibition of HIF1 activation in human U251 cells stably transfected in pGL2-TK-HRE plasmid under hypoxic condition after 16 to 24 hrs by luciferase reporter gene assay. The class given is cell-based. The conditions noted are these: u-251. (Reporter assays use an easily measured gene product as a stand-in for the process of interest.)

Data set [7] concerns U-251. In words: Reduction in VEGF mRNA expression in wild type human U251 cells under hypoxic condition after 8 hrs. The data set is classed as functional, cell-based. Put shortly:
(§2)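 Wild-type U251 cells treated 8 or 16 h under hypoxia (1% O₂, 37 °C). Total RNA isolated; 500 ng reverse-transcribed (10 min 25 °C, 30 min 48 °C, 5 min 95 °C). VEGF or CA9 transcript quantified by real-time PCR on 5 ng cDNA in triplicate (2 min 50 °C, 10 min 95 °C, then 40 cycles of 15 s 95 °C and 1 min 60 °C).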

The target in data set [8] is T1, Hypoxia inducible factors; HIF-1-alpha, HIF-2-alpha. In words: Inhibition of HIF1 activation in human U251 cells transiently transfected in pGL2-TK-HRE plasmid under hypoxic condition at 0.1 to 0.005 uM after 16 hrs by luciferase reporter gene assay. To be noted: U-251. The data set is classed as cell-based. Put shortly:
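Wild-type U251 cells transiently transfected with pGL2-TK-HRE using Effectene for 16 h. Medium then changed and compound added for 16 h under hypoxia (1% O₂, 5% CO₂, 37 °C) or normoxia (21% O₂). Luciferase read with Steady Glo reagent.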

The target is the same in data set [9]. Put plainly: Inhibition of HIF1 activation in human U251 cells stably transfected in pGL2-TK-HRE plasmid under hypoxic condition assessed as reduction of luciferase expression at 0.062 uM after 16 to 24 hrs by luciferase reporter gene assay. The conditions noted are these: U-251. The arrangement: scale not given: the % may be the effect or the level left. The data set is classed as cell-based.

The target is the same in data set [10]. Put plainly: Inhibition of HIF1 activation in human U251 cells stably transfected in pGL3 plasmid under hypoxic condition assessed as reduction of luciferase expression at 0.062 uM after 16 to 24 hrs by luciferase reporter gene assay. The class given is cell-based. The arrangement: scale not given: the % may be the effect or the level left. The conditions noted are these: U-251.

Data set [11] has as its system U-251. Put plainly: Inhibition of HIF1alpha protein expression in wild type human U251 cells under hypoxic condition at 0.025 uM treated 8 hrs before hypoxia induction. The class given is functional, cell-based.
For data set [12], the system named is U-251. Put plainly: Reduction in VEGF mRNA expression in wild type human U251 cells under hypoxic condition after 16 hrs. The class given is functional, cell-based. Put shortly:
as §2

For data set [13], the system named is U-251. Put plainly: Inhibition of HIF1alpha protein expression in wild type human U251 cells under hypoxic condition at 0.025 uM treated 16 hrs before hypoxia induction. The data set is classed as functional, cell-based.
Data set [14] concerns U-251. Put plainly: Reduction in carbonic anhydrase 9 mRNA expression in wild type human U251 cells under hypoxic condition at 0.1 uM after 16 hrs. The class given is functional, cell-based. In a few lines:
as §2

Data set [15] relates to U-251. In words: Reduction in carbonic anhydrase 9 mRNA expression in wild type human U251 cells under hypoxic condition at 0.1 uM after 8 hrs. The class given is functional, cell-based. Put shortly:
as §2

Turning to `COc1c(O[C@@H]2O[C@H](CO[C@@H]3O[C@@H](C)[C@H](O)[C@@H](O)[C@H]3O)[C@@H](O)[C@H](O)[C@H]2O)cc2oc(C)cc(=O)c2c1O`, the GI50 stood at 400 nM in data set [1], 6000 nM in data set [2] and 800 nM in data set [3].

As for `CO[C@H]1[C@H](O[C@H]2CC[C@]3(C=O)[C@H]4CC[C@]5(C)[C@@H](C6=CC(=O)OC6)CC[C@]5(O)[C@@H]4CC[C@]3(O)C2)O[C@H](C)C[C@H]1O[C@@H]1O[C@H](CO)[C@@H](O)[C@H](O)[C@H]1O`, the 50% growth inhibitory concentration (GI50) stood at 8 nM in [1], 70 nM in [2] and 10 nM in [3]. In addition, the Activity result in [4] and in [5] was “Non-toxic” throughout. The EC50 in data set [6] was 600 nM.

With `COc1cc(O)c2c(=O)cc(C)oc2c1` [EUGENIN], the GI50 turned out to be 14000 nM in [1], 25000 nM in [2] and 10000 nM in data set [3].

For the compound `Cc1cc(=O)c2c(O)cc(O)cc2o1` [NOREUGENIN], the GI50 in data set [1], in data set [2] and in [3] was more than 50000 nM each time.

As for `COc1cccc2c1C(=O)c1c(O)c3c(c(O)c1C2=O)C[C@@](O)(C(=O)CO)C[C@@H]3O[C@H]1C[C@H](N)[C@H](O)[C@H](C)O1` [DOXORUBICIN], the results for the GI50 in data set [1], in [2] and in data set [3] were 7 nM, 60 nM and 100 nM, respectively. In data set [6], the EC50 was 120 nM.

As to `C[C@]12CC[C@H]3[C@@H](CC[C@]4(O)C[C@@H](O)CC[C@]34C=O)[C@@]1(O)CC[C@@H]2C1=CC(=O)OC1` [STROPHANTHIDIN], the Activity result in data set [4] and in data set [5] was “Non-toxic” throughout.

As for `CC[C@@]1(O)C(=O)OCc2c1cc1n(c2=O)Cc2cc3c(CN(C)C)c(O)ccc3nc2-1`, the result in [7] was inactive.

Take `C[C@@H]1O[C@@H](O[C@H]2CC[C@]3(C=O)[C@H]4CC[C@]5(C)[C@@H](C6=CC(=O)OC6)CC[C@]5(O)[C@@H]4CC[C@]3(O)C2)[C@H](O)[C@H](O)[C@H]1O` [CONVALLATOXIN]: the Activity result in data set [4] was “Non-toxic”; in [5], “Non-toxic”; in data set [9] it was 77%; in data set [10] it was 50%. Moreover, the result in data set [7], in [8], in [11], in [12], in [13] and in [14] was Active. The outcome in data set [15] was Active. Besides, the EC50 in data set [6] was determined as 20 nM.

As to `COc1c(O)cc2oc(C)cc(=O)c2c1O` [PISONIN B], the GI50 in data set [1] is 225000 nM; in data set [2] it was 180000 nM; in [3], more than 450000 nM.

Consider `CO[C@H]1C[C@H](O[C@H]2CC[C@]3(C=O)[C@H]4CC[C@]5(C)[C@@H](C6=CC(=O)OC6)CC[C@]5(O)[C@@H]4CC[C@]3(O)C2)O[C@H](C)[C@H]1O[C@@H]1O[C@H](CO[C@@H]2O[C@H](CO)[C@@H](O)[C@H](O)[C@H]2O)[C@@H](O)[C@H](O)[C@H]1O`, for which the Activity result in data set [4] and in data set [5] was “Non-toxic” each time. Besides, the EC50 in data set [6] is 40 nM.

For the compound `CO[C@H]1C[C@H](O[C@H]2CC[C@]3(C=O)[C@H]4CC[C@]5(C)[C@@H](C6=CC(=O)OC6)CC[C@]5(O)[C@@H]4CC[C@]3(O)C2)O[C@H](C)[C@H]1O[C@@H]1O[C@H](CO)[C@@H](O)[C@H](O)[C@H]1O`, the Activity entry in data set [4] and in [5] was “Non-toxic” in each case.

On to `Cc1cc(=O)c2c(O)cc(O[C@@H]3O[C@H](CO[C@@H]4O[C@@H](C)[C@H](O)[C@@H](O)[C@H]4O)[C@@H](O)[C@H](O)[C@H]3O)cc2o1`, for which the values for the GI50 in data set [1], in data set [2] and in [3] were 400 nM, 6000 nM and 800 nM, respectively.
